The values that follow come from ChEMBL document CHEMBL2331132, “Synthesis, evaluation and absolute configuration assignment of novel dihydropyrimidin-2-ones as picomolar sodium iodide symporter inhibitors” (Eur J Med Chem, 2013).

Broadly, the IC50 is the concentration at which inhibition is half-maximal. The low end stands for greater potency in that assay, the high end for weaker potency in that assay.

Each structure is given as a SMILES string.

One series has as its system FRTL-5. The experiment in a line: Cytotoxicity against rat FRTL5 cells at 1 uM after 24 hrs by MTT assay. Format: cell-based. To be noted: frtl-5, 24 h. A digest of the protocol:
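Rat FRTL5 thyroid cells at about 50% confluence, given a single compound concentration for 24 h. MTT added (1.2 mg/mL), then 3 h at 37 °C and absorbance read at 570 nm to score viability. Ouabain run as assay control at eight concentrations.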
As to `COc1ccc(COC(=O)C2=C(C)N(C)C(=O)N(C)C2c2ccco2)cc1` (configuration not stated), the Activity result is on record as “Non-toxic”. Regarding `COc1ccc(COC(=O)C2=C(C)N(C)C(=O)NC2c2ccco2)cc1OC` (configuration not stated), the Activity result was “Non-toxic”.

For the molecule `COc1cccc(COC(=O)C2=C(C)NC(=O)NC2c2ccco2)c1` (configuration not stated), the Activity entry was “Non-toxic”. As to `CC1=C(C(=O)OCc2ccc3c(c2)OCO3)C(c2ccco2)NC(=O)N1C` (configuration not stated), the Activity entry is given as “Non-toxic”. As to `COc1cccc(COC(=O)C2=C(C)N(C)C(=O)NC2c2ccco2)c1` (configuration not stated), the Activity entry is “Non-toxic”. With `CC1=C(C(=O)OCc2ccc3c(c2)OCO3)C(c2ccco2)N(C)C(=O)N1C` (configuration not stated), the Activity entry is on record as “Non-toxic”. In the case of `CC1=C(C(=O)OCc2ccc3c(c2)OCO3)C(c2ccco2)NC(=O)N1` (configuration not stated), the Activity entry is reported as “Non-toxic”. Still for that read-out and setting: as for `COc1ccc(COC(=O)C2=C(C)NC(=O)NC2c2ccco2)cc1` (configuration not stated), the entry is “Non-toxic”. Still for that read-out and setting: as for `COc1cccc(COC(=O)C2=C(C)N(C)C(=O)N(C)C2c2ccco2)c1` (configuration not stated), the entry is “Non-toxic”; as for `COc1ccc(COC(=O)C2=C(C)NC(=O)NC2c2ccco2)cc1OC` (configuration not stated), “Non-toxic”; as for `COc1ccc(COC(=O)C2=C(C)N(C)C(=O)N(C)C2c2ccco2)cc1OC` (configuration not stated), “Non-toxic”. Consider `COc1ccc(COC(=O)C2=C(C)N(C)C(=O)NC2c2ccco2)cc1` (configuration not stated), for which the Activity result is “Non-toxic”.

Another series has as its target T1, Sodium/iodide cotransporter (Rattus norvegicus, UniProt Q63008).
T1 sequence (Q63008 whole entry): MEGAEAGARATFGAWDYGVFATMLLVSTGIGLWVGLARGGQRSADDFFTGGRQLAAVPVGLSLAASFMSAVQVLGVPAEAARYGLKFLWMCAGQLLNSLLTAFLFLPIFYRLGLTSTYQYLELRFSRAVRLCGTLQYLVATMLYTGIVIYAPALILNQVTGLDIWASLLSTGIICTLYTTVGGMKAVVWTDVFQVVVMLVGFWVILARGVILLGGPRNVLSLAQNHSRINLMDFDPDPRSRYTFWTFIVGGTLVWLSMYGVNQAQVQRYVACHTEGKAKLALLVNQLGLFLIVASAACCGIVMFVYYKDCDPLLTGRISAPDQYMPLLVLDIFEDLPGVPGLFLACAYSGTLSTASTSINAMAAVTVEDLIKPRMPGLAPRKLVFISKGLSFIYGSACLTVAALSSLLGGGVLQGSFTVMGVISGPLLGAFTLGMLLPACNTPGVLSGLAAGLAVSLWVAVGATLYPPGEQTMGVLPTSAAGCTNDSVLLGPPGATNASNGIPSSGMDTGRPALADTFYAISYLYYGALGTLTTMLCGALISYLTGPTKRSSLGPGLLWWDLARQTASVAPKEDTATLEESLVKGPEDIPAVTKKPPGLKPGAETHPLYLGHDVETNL
As to the kind of experiment: inhibition of sodium iodide symporter in rat FRTL5 cells after 1 hr by arsenic/cerium titration assay. Format: cell-based, FRTL-5.
Conditions: not given
An outline of the steps:
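Iodide entrapment measured in FRTL5 cells after 1 h incubation at 20 ± 1 °C. Supernatant removed, then cellular iodide read at once by a modified non-radioactive As/Ce Sandell–Kolthoff reaction against iodide standards. DMSO stocks 20 mM; NaClO₄ and a reference inhibitor on every plate as controls. Racemates tested. IC₅₀ from a four-parameter Hill fit, averaged over ≥2 independent experiments.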
As for `COc1ccc(COC(=O)C2=C(C)NC(=O)N[C@@H]2c2ccco2)cc1`, the IC50 amounted to 630 nM. The molecule `COc1ccc(COC(=O)C2=C(C)N(C)C(=O)NC2c2ccco2)cc1OC` (configuration not stated) gave an IC50 of 1000 nM.

Consider `CC1=C(C(=O)OCc2ccc3c(c2)OCO3)[C@@H](c2ccco2)N(C)C(=O)N1C`, for which the IC50 worked out at 0.7 nM. `COc1ccc(COC(=O)C2=C(C)NC(=O)NC2c2ccccc2)cc1` (configuration not stated) had an IC50 of 89 nM.

Regarding `COc1ccc(COC(=O)C2=C(C)NC(=O)N[C@@H]2c2ccccc2)cc1`, half-maximal inhibition (IC50) required 70 nM.

For `CC1=C(C(=O)OCc2ccc3c(c2)OCO3)[C@H](c2ccco2)N(C)C(=O)N1C`, half-maximal inhibition (IC50) required 630 nM.

In the case of `COc1ccc(COC(=O)C2=C(C)NC(=O)N[C@H]2c2ccco2)cc1`, the IC50 was 14000 nM. The same measure, in the same setting: as for `COc1ccc(COC(=O)C2=C(C)NC(=O)N[C@H]2c2ccccc2)cc1`, the figure is 1500 nM; as for `COc1ccc(COC(=O)C2=C(C)NC(=O)NC2c2ccco2)cc1OC` (configuration not stated), 400 nM.

`COc1ccc(COC(=O)C2=C(C)N(C)C(=O)N(C)C2c2ccco2)cc1OC` (configuration not stated) gave an IC50 of 65 nM.
